Reference: publication PMC4021855 (Nature chemical biology, 2013)

Key:
KRS–LR interaction [1] = target: T1, KRS–LR interaction (Homo sapiens, UniProt Q15046); assay: Yeast two-hybrid; assay type: cell-based; settings: Y2H, 50 μg/ml, 6-day incubation
Summary of the method: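 Yeast EGY/SH cells co-expressing LexA–KRS and B42–LR grown in galactose medium lacking Ura, His, Trp and Leu, with compound at 50 μg/ml final. OD540 read after 6 days.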

KRS–67LR interaction = KRS–67LR interaction (Homo sapiens, UniProt Q15046); assay: In vitro pull-down and IP assays; assay type: binding
Summary of the method: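 In vitro: 37LRP radiolabelled by coupled transcription/translation, mixed with 1 μg GST–KRS plus test compound, then GST pull-down; bound 37LRP detected by autoradiography. IP: Myc-KRS-transfected H226 cells pretreated with laminin 10 μg/ml for 1 h in serum-free medium, then test compound for 4 h. Lysates or membrane/cytosol fractions then used for IP and immunoblotting.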

MMP-2 = MMP-2 zymography; assay type: cell-based
Summary of the method: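 H226 cells treated with laminin (10 μg/ml) plus test compound for 12 h. Conditioned-medium proteins run on 10% SDS-PAGE containing 1 mg/ml gelatin. Gel incubated in reaction buffer; gelatinolytic zone of MMP-2 visualised by Coomassie Blue staining.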

H226 cells [2] = assay: Transwell cell migration assay; assay type: cell-based, human
Summary of the method: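 H226 cells (1×10^5 per well) placed in the top chamber of a laminin-coated (10 μg/ml) 8.0 μm polycarbonate Transwell and left to migrate for 12 h with test compound. Migrated cells fixed in 70% methanol and stained with hematoxylin. Non-migrants swabbed off; cells counted in 3 random ×20 fields.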

67LR = assay: Membranous 67LR level by immunoblotting; assay type: cell-based
H226 cells [3] = assay: Matrigel invasion assay; assay type: cell-based, human
Summary of the method: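 Upper chamber of Transwell (8.0 μm pore polycarbonate) coated with Matrigel 1 mg/ml in cold serum-free medium and set 4 h at 37°C. H226 cells seeded on top; lower chamber held medium with laminin 10 μg/ml. Cells exposed to test compound for 24 h. Invaded cells fixed in 70% methanol, hematoxylin-stained, and counted in 3 random ×20 fields. Mean ± s.d.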

WI-26 cells [4] = assay: Transwell cell migration assay; assay type: cell-based; settings: read-out: IC50 for inhibition of migration of WI-26
KRS–AIMP2 = KRS–AIMP2 (Homo sapiens, UniProt Q15046); assay: Quantification of the KRS–AIMP2 interaction; assay type: binding; settings: 0–100 μM
Summary of the method: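 AlphaScreen format. His-tagged KRS incubated overnight at 4°C with test compound (0–100 μM final). Ni-chelate donor beads (0.01 mg/ml final) added for 15 min. Acceptor beads (0.01 mg/ml final) and biotinylated AIMP2(1–48)–thioredoxin fusion then added for 1.5 h. Emission read at 520–620 nm, room temperature, triplicate.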

KRS1–207 = KRS1–207 (Homo sapiens, UniProt Q15046); assay: SPR binding analysis
Summary of the method: (§1)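 Proteins immobilised at 30 μg/ml in 10 mM sodium acetate pH 5.0 on a CM5 chip: His-KRS WT, 1–207 and 220–597, plus GST-37LRP. Test compound in PBS with 0.05% Tween 20 and 2% DMSO, flowed at 20 μl/min, 25°C; binding read as RU change. For GST-tagged proteins, GST-only RU subtracted. Apparent constants fitted to 1:1 binding with drifting baseline.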

37LRP = 37LRP (Homo sapiens, UniProt P08865); assay: SPR binding analysis
Summary of the method: as §1

KRS–LR interaction [5] = target: T1, KRS–LR interaction; assay: Comparison of YH16899 with BC-K01 across functional assays; settings: most of the assays tested
4T1 cells = assay: 4T1 mammary fat pad breast cancer metastasis model; assay type: in vivo, mouse; settings: oral, 100 and 300 mg/kg
Summary of the method: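 4×10^4 4T1 cells injected into the surgically exposed No. 2 mammary fat pad of anaesthetised 7-week-old female BALB/cAnCr mice. Primary tumours (100–150 mm³) resected on day 10. Groups of n=5 balanced by resected tumour weight. Test compound or 0.5% methyl cellulose given orally once daily from day 1 after resection. Lungs excised at day 28 post-injection, fixed in Bouin's solution, and pulmonary nodules counted.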

H226 cells [6] = assay: Total protein synthesis; assay type: cell-based, human
Summary of the method: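 Compound-treated H226 cells held 30 min in Met-free medium, then labelled with [³⁵S]Met for 2 h. Cells returned to complete medium for 4 h, then lysed; radioactivity measured by scintillation counting. Lys variant used Lys-free medium and [³H]Lys.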

KRS = KRS (Homo sapiens, UniProt Q15046); assay: KRS aminoacylation enzymatic assay; assay type: biochemical; settings: 0 to 40 μM
Summary of the method: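 KRS pre-incubated with test compound (0 to 40 μM final) for 30 min at 4°C before the aminoacylation reaction. Reaction aliquots quenched and precipitated on filter plates, washed, eluted with 0.2 M NaOH, and counted on a scintillation plate reader.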

Tg(MMTV-PyVT) mouse = assay: Tg; assay type: in vivo; settings: 100 mg/kg intraperitoneally every other day for 6 weeks
[7] = Hematological metrics and blood chemistry in ICR mice; assay type: in vivo, mouse; settings: high doses
H226 cells [8] = assay: MTT cell viability assay; assay type: cell-based, human; settings: 24 h
Summary of the method: (§2)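 1×10^4 cells per well in 96-well plates; preincubated 1 h with laminin, then exposed to test compound for 24 h in serum-free medium. MTT (stock 5 mg/ml, diluted 10-fold) added for 30 min. Crystals dissolved in DMSO; absorbance read at […].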

A549-RFP cells = assay: A549-RFP left ventricle injection metastasis model; assay type: in vivo, mouse; settings: 100 mg/kg oral once a day
Summary of the method: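 1×10^6 stable A549-RFP cells injected into the left ventricle of anaesthetised 6-week-old female BALB/cAnCr nude mice, n=10 per group. Test compound or 0.5% methyl cellulose given orally once daily from day 1 for 130 days. RFP signal of 5 random mice imaged by IVIS weekly, weeks 4–7. Body weight taken twice weekly for 50 days; survival followed to day 130.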

WI-26 cells [9] = assay: MTT cell viability assay; assay type: cell-based; settings: 24 h
Summary of the method: as §2

[10] = Pharmacokinetics analysis in male ICR mice; assay type: in vivo, mouse; settings: 3 mg/kg
Summary of the method: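 Male ICR mice, n=4 per group, dosed at 3 mg/kg. Intravenous dosing as a solution in 40% dimethylformamide; oral dosing as a suspension in 0.5% methyl cellulose. About 50 μl orbital-vein blood drawn at 0.083 (i.v. only), 0.25, 0.5, 1, 2, 4, 8 and 24 h. Plasma stored at −70°C.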

KRS–67LR interaction, sequence (Q15046 whole entry): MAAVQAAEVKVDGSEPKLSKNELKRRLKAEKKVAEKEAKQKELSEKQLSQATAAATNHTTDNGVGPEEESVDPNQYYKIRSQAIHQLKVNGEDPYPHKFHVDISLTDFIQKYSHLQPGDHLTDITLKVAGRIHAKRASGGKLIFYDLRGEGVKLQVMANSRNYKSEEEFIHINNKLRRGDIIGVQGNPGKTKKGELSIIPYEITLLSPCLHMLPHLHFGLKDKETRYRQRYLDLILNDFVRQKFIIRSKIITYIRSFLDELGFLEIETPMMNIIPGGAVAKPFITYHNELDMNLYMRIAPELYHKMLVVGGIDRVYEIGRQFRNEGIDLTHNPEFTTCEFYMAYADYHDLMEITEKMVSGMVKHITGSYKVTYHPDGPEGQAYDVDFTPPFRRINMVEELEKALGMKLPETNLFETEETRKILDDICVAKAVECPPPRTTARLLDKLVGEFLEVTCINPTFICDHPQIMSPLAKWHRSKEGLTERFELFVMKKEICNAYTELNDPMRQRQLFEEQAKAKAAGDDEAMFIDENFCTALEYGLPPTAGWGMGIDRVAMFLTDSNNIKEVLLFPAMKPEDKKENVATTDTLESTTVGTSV
T1 sequence (Q15046 whole entry): as above
KRS, sequence (Q15046 whole entry): as above
KRS–AIMP2, sequence (Q15046 whole entry, the tested form may be a part): as the sequence (Q15046 whole entry) above
KRS–AIMP2, sequence (Q13155 1-48 partner limits assumed): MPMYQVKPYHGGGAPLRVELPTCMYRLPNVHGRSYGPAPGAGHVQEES
KRS1–207, sequence (Q15046 1-207): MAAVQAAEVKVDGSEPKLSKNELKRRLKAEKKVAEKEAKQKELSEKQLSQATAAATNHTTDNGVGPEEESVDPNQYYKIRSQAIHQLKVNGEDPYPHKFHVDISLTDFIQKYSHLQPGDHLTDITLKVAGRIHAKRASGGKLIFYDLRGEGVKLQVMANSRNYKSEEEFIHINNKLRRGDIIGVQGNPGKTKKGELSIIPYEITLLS

CCC(C(=O)O)n1c(=NC(=O)c2ccc(C)cc2)sc2ccccc21 (centres unmarked) [BC-K01, 2-(2-{[4-(methyl)benzoyl]imino}benzothiazol-3-yl)butanoic acid]
inhibition of KRS–LR interaction without affecting KRS–AIMP2 and MRS–AIMP3 pairs (KRS–LR interaction [1]): specifically inhibited | effect on binding of KRS and LR (KRS–67LR interaction): reduced the binding of the two proteins | effect on MMP-2 (MMP-2): suppressed the activity of MMP-2 | effect on cell migration (H226 cells [2]): suppressed | effect on level of 67LR in the plasma membrane (67LR): decreased the level of 67LR in the plasma membrane in a concentration-dependent manner | effect on cell invasion (H226 cells [3]): suppressed

CCC(C(=O)O)n1c(=NC(=O)c2cccc(C(F)(F)F)c2)sc2cc(F)c(F)cc21 (centres unmarked) [YH16899, 2-(5,6-difluoro-2-{[3-(trifluoromethyl)benzoyl]imino}benzo[d]thiazol-3(2H)-yl)butanoic acid]
IC50 (WI-26 cells [4]): > 50 µM | change in KRS binding affinity to AIMP2 (KRS–AIMP2): little or no change | binding to KRS1–207 compared with KRS1–597 and KRS220–597 (KRS1–207): preferential binding | binding to 37LRP (37LRP): did not show significant binding | effect on binding of KRS and LR (KRS–67LR interaction): hindered the interaction between the two proteins | improvement of IC50 compared to BC-K01 (KRS–LR interaction [5]): 3- to 6 fold | effect on body weight (4T1 cells): little or no effect on body weight | inhibition of tumor metastases to the lungs (4T1 cells; once a day): approximately 60% | effect on MMP-2 (MMP-2): suppressed the induction of MMP-2 | effect on cellular protein synthesis (H226 cells [6]): little or no effect | effect on the catalytic activity of KRS (KRS): little or no effect | effect on body weight (Tg(MMTV-PyVT) mouse): without affecting body weight | reduction of pulmonary nodule formation (Tg(MMTV-PyVT) mouse): approximately 70% | side effects (hematological metrics and blood chemistry) [7]: few side effects | effect on cell viability (H226 cells [8]): did not affect the cell viability | IC50 (H226 cells [2]; Homo sapiens, NCI-H226, 12 h, read-out: IC50 for inhibition of H226 migration): 8.5 ± 2.1 µM | effect on body weight (A549-RFP cells): did not affect the body weight | survival (A549-RFP cells; followed up to 130 days): greatly enhanced survival | reduction of average radiance (photon imaging) (A549-RFP cells; up to 7 weeks): approximately 50% | effect on cell viability (WI-26 cells [9]): did not affect the cell viability | effect on level of 67LR in the plasma membrane (67LR): decreased the amount of membranous 67LR | volume of distribution in vivo compared to BC-K01 [10]: better volume of distribution | suppression of cell invasion (H226 cells [3]; H226 cells, Matrigel): approximately 85%
